ChEMBL document CHEMBL1287740, “Synthesis and bio-evaluation of alkylaminoaryl phenyl cyclopropyl methanones as antitubercular and antimalarial agents” (Bioorg Med Chem, 2010)
Converted amounts (≈) assume the structure as drawn. The source made the active and inactive calls. The calls are words filed in the database; no cut-off is given here.

How the values were obtained:
[1] = system: Mycobacterium tuberculosis; experiment: Antimicrobial activity against Mycobacterium tuberculosis H37Rv after 30 days by agar microdilution method; format: functional
Method in brief: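 Twofold dilutions of compound in DMSO incorporated into Middlebrook 7H10 medium with OADC supplement in slanted tubes, preincubated 37 °C for 24 h, then streaked with H37Rv harvested from L-J medium into 0.85% saline with 0.05% Tween-80 (5 × 10^5 bacilli per tube). Incubated at 37 °C; MIC = lowest concentration giving complete inhibition of colonies versus drug-free control.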

Plasmodium falciparum [2] = experiment: Antimalarial activity against Plasmodium falciparum 3D7 assessed as maturation of schizonts after 24 to 32 hrs by microdilution method; format: functional
Method in brief: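 P. falciparum 3D7 (chloroquine sensitive); twofold serial dilutions in complete RPMI 1640 from 10 mg/ml DMSO stocks, parasitized RBCs added (final hematocrit 3–4%, 1.0–2.0% parasitaemia, >95% rings). Incubated 24–32 h at 37 °C with 5% CO2. Thin smears stained with 15% Giemsa; schizont maturation scored against controls to give MIC.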

Plasmodium falciparum [3] = experiment: Antimalarial activity against Plasmodium falciparum 3D7 assessed as radiolabeled hypoxanthine uptake after 48 hrs by scintillation counting; format: functional, organism-based; conditions: 3D7, 48 h
Method in brief: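 Chloroquine-sensitive P. falciparum 3D7 asynchronous culture at 0.5% parasitaemia and 1.5% hematocrit, exposed to compounds for 24 h at 37 °C in CO2. Radiolabelled hypoxanthine (0.5 µCi/well) then added and incubation continued 48 h. Cells harvested onto filter paper, and radioactivity counted by scintillation β-counter. IC50 derived from hypoxanthine uptake.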

[4] = Cytotoxicity against african green monkey Vero cells after 72 hrs; format: cell-based; conditions: chlorocebus sabaeus
Method in brief: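 Vero (C1008 monkey kidney) cells grown in MEM + 15% FBS, 5% CO2, 37 °C. Trypsinized cells at 1 × 10^5 cells/ml seeded and allowed to adhere overnight, then exposed to serial compound dilutions for 72 h. Resazurin added and fluorescence read after 4 h.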

[5] = Selectivity index, ratio of CC50 for african green monkey (Cercopithecus aethiops) Vero cells to IC50 for Plasmodium falciparum 3D7; format: functional
Method in brief: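 Ratio of Vero CC50 (resazurin fluorescence after 72 h exposure) to P. falciparum 3D7 IC50 (radiolabelled hypoxanthine uptake; 24 h compound exposure, then 48 h with label).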

Mycolicibacterium aurum [6] = experiment: Inhibition of type II fatty acid biosynthesis pathway in Mycobacterium aurum at 25 uM after 12 hrs by lacZ reporter assay relative to untreated control; format: functional
Method in brief: (§1)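 Recombinant M. aurum lacZ reporter strains (kasA promoter or hsp60 promoter) grown in Sauton's medium with kanamycin at 37 °C to 0.5 OD600, diluted to 0.04–0.05 OD, equilibrated 2 h, then treated 12 h at 37 °C (10, 25, 50, 75 µM). Cells sonicated in PBS pH 7.2 and protein normalized by Bradford. β-gal measured with ONPG (4 mg/ml), 30 min at 37 °C, stopped with Na2CO3, OD 410 nm. Triplicates, relative to untreated control.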

Mycolicibacterium aurum [7] = experiment: Inhibition of type II fatty acid biosynthesis pathway in Mycobacterium aurum at 50 uM after 12 hrs by lacZ reporter assay relative to untreated control; format: functional; method in brief: as §1
Mycolicibacterium aurum [8] = experiment: Inhibition of type II fatty acid biosynthesis pathway in recombinant Mycobacterium aurum carrying hsp60 promoter assessed as beta-galactosidase activity at 50 to 100 uM after 12 hrs by lacZ reporter assay relative to untreated control; format: functional, organism-based
Mycolicibacterium aurum [9] = experiment: Inhibition of type II fatty acid biosynthesis pathway in Mycobacterium aurum assessed as beta-galactosidase activity at 50 to 100 uM after 12 hrs by lacZ reporter assay relative to untreated control; format: functional, organism-based
Mycolicibacterium aurum [10] = experiment: Inhibition of type II fatty acid biosynthesis pathway in Mycobacterium aurum assessed as growth inhibition by cfu analysis; format: functional
Method in brief: (§2)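 M. aurum (recombinant reporter strains) grown in Sauton's medium with 0.05% Tween-80 and kanamycin to 0.6 OD600, diluted to 0.05 OD. 1 × 10^5 cells inoculated into 5 ml medium with varying compound concentrations, grown 12 h at 37 °C with shaking. Viable cells counted by 10-fold serial dilution plating on nutrient agar-Tween-kanamycin. % inhibition calculated with untreated colony count taken as 100%.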

Mycolicibacterium aurum [11] = experiment: Inhibition of type II fatty acid biosynthesis pathway in Mycobacterium aurum assessed as growth inhibition by lacZ reporter assay; format: functional; method in brief: as §2

Question: For `CN(C)CCCNc1ccc(C(=O)C2CC2c2ccc(Cl)cc2)cc1` (stereo unspecified), which MIC [1] is on record?
Answer: Its MIC is 6.25 µg/mL (≈ 17.5 µM).

Question: What about the MIC (Plasmodium falciparum [2]) of the same compound?
Answer: Its MIC is 50 µg/mL (≈ 140 µM).

Question: And the IC50 (Plasmodium falciparum [3])?
Answer: Its IC50 is 2.86 µg/mL (≈ 8.01 µM).

Question: And the CC50 at 72 h [4]?
Answer: Its CC50 at 72 h is 15.8 µg/mL (≈ 44.4 µM).

Question: And the “Ratio CC50/IC50” value [5]?
Answer: Its value is 5.53.

Question: And the inhibition at 25 µM (Mycolicibacterium aurum [6])?
Answer: Its inhibition at 25 µM is 46.3%.

Question: What about the inhibition at 50 µM (Mycolicibacterium aurum [7]) of the same compound?
Answer: Its inhibition at 50 µM is 57.4%.

Question: What about the inhibition (Mycolicibacterium aurum [8]) of the same compound?
Answer: The inhibition was “inactive”.

Question: And the inhibition (Mycolicibacterium aurum [9])?
Answer: The inhibition was “Active”.

Question: And the “inhibition (INH)” value (Mycolicibacterium aurum [10])?
Answer: The value was “>=85%”.

Question: What about the “inhibition (INH)” value (Mycolicibacterium aurum [11]) of the same compound?
Answer: Its value is “>=85%”.
